According to ChEMBL document CHEMBL6153064, “Structure-based discovery of novel diarylpyrimidines as potent and selective Non-Nucleoside reverse transcriptase inhibitors: From CH(CN)-Biphenyl-Diarylpyrimidines to CNNH2-Biphenyl-Diarylpyrimidines” (Eur J Med Chem, 2025):

Assays:
[1] = system: Human immunodeficiency virus 1; test: Antiviral activity against wild type HIV-1 IIIB infected in human MT4 cells […]; type: functional, organism-based; settings: Human immunodeficiency virus 1, IIIB
[2] = Cytotoxicity against human MT4 cells by MTT assay; type: toxicity, cell-based
[3] = Selectivity index, ratio of CC50 for cytotoxicity against human MT4 cells to EC50 for antiviral activity against wild type HIV-1 IIIB infected in human MT4 cells; type: toxicity, cell-based; settings: read-out: Ratio CC50/EC50
Method in brief: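 Selectivity index calculated as CC50/EC50 ratio, both values from MTT viability readout in MT-4 cells, antiviral arm using wild-type HIV-1 IIIB.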

[4] = system: Human immunodeficiency virus 1; test: Antiviral activity against HIV-1 harboring L100I mutant infected in human MT4 cells […]; type: functional, organism-based; settings: Human immunodeficiency virus 1, MT4
[5] = system: Human immunodeficiency virus 1; test: Antiviral activity against HIV-1 harboring K103N mutant infected in human MT4 cells […]; type: functional, organism-based; settings: Human immunodeficiency virus 1, MT4
[6] = system: Human immunodeficiency virus 1; test: Antiviral activity against HIV-1 harboring Y181C mutant infected in human MT4 cells […]; type: functional, organism-based; settings: Human immunodeficiency virus 1, MT4
[7] = system: Human immunodeficiency virus 1; test: Antiviral activity against HIV-1 harboring E138K mutant infected in human MT4 cells […]; type: functional, organism-based; settings: Human immunodeficiency virus 1, MT4
[8] = biological target: Human immunodeficiency virus type 1 reverse transcriptase (Human immunodeficiency virus 1, UniProt Q72547); test: Inhibition of wild type HIV-1 Reverse transcriptase
[9] = biological target: Human immunodeficiency virus type 1 reverse transcriptase (Human immunodeficiency virus 1) (UniProt Q72547); test: Potency index, ratio of Nevirapine IC50 to test compound IC50 for inhibition of wild type HIV-1 Reverse transcriptase
[10] = system: Human immunodeficiency virus 1; test: Antiviral activity against HIV-1 harboring Y188L mutant infected in human MT4 cells assessed as inhibition of virus-induced cytopathic effect by MTT assay; settings: Human immunodeficiency virus 1, MT4
[11] = Stability in human plasma assessed as parent compound remaining measured immediately; type: ADME, cell-free; settings: read-out: Stability
[12] = Stability in human plasma assessed as parent compound remaining measured at 15 mins; type: ADME, cell-free; settings: read-out: Stability
[13] = Stability in human plasma assessed as parent compound remaining measured at 30 mins; type: ADME, cell-free; settings: read-out: Stability
[14] = Stability in human plasma assessed as parent compound remaining measured at 60 mins; type: ADME, cell-free; settings: read-out: Stability
[15] = Stability in human plasma assessed as parent compound remaining measured at 120 mins; type: ADME, cell-free; settings: read-out: Stability
[16] = Stability in human plasma assessed as parent compound remaining measured at 300 mins; type: ADME, cell-free; settings: read-out: Stability
[17] = Stability in human plasma assessed as half life; type: ADME, cell-free
[18] = Metabolic stability in human microsomes assessed as intrinsic clearance; type: ADME, Microsome; settings: read-out: CLH
Method in brief: (§1)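 Incubation with human liver microsomes; half-life obtained from depletion fit (R² reported), intrinsic clearance expressed per mg microsomal protein (μL/min/mg) and scaled to liver (mL/min/kg).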

[19] = Metabolic stability in human liver microsomes assessed as half life; type: ADME, Microsome; method in brief: as §1

**Q.** Which EC50 [1] does the source give for CNC(c1ccnc(Nc2ccc(C#N)cc2)n1)c1ccc(-c2ccc(C#N)cc2)cc1F (centres undefined) here?
**A.** 64 nM

**Q.** And the CC50 [2]?
**A.** 13 µM

**Q.** And the selectivity ratio [3]?
**A.** 196

**Q.** And the EC50 [4]?
**A.** ≥ 11000 nM

**Q.** And the EC50 [5]?
**A.** 10500 nM

**Q.** And the EC50 [6]?
**A.** 1910 nM

**Q.** And the EC50 [7]?
**A.** 368 nM

**Q.** And the IC50 [8]?
**A.** 783 nM

**Q.** And the Ratio IC50 [9]?
**A.** 0.96

**Q.** What about the EC50 [10] of the same compound?
**A.** > 12.7 µM

**Q.** For CNC(c1ccnc(Nc2ccc(C#N)cc2)n1)c1ccc(-c2ccc(C#N)cc2)cc1OC(F)(F)F (centres undefined), which EC50 [1] is on record?
**A.** 56 nM

**Q.** And the CC50 [2]?
**A.** 18 µM

**Q.** And the selectivity ratio [3]?
**A.** 313

**Q.** And the EC50 [4]?
**A.** 1940 nM

**Q.** And the EC50 [5]?
**A.** 1460 nM

**Q.** And the EC50 [6]?
**A.** 2220 nM

**Q.** What about the EC50 [7] of the same compound?
**A.** 320 nM

**Q.** What about the IC50 [8] of the same compound?
**A.** 2000 nM

**Q.** What about the Ratio IC50 [9] of the same compound?
**A.** 0.38

**Q.** And the EC50 [10]?
**A.** ≥ 7.21 µM

**Q.** With CNC(c1ccnc(Nc2ccc(C#N)cc2)n1)c1ccc(-c2ccc(C#N)cc2)cc1OC (centres undefined) as the compound, how does the EC50 [1] read?
**A.** 36 nM

**Q.** What about the CC50 [2] of the same compound?
**A.** 13 µM

**Q.** And the selectivity ratio [3]?
**A.** 354

**Q.** And the EC50 [4]?
**A.** 2330 nM

**Q.** And the EC50 [5]?
**A.** 941 nM

**Q.** And the EC50 [6]?
**A.** 1300 nM

**Q.** What about the EC50 [7] of the same compound?
**A.** 224 nM

**Q.** What about the IC50 [8] of the same compound?
**A.** 963 nM

**Q.** And the Ratio IC50 [9]?
**A.** 0.78

**Q.** And the EC50 [10]?
**A.** 7.32 µM

**Q.** With Cc1cc(/C=C/C#N)cc(C)c1Nc1ccnc(Nc2ccc(C#N)cc2)n1 [RILPIVIRINE] as the compound, how does the remaining at 0 min [11] read?
**A.** 100%

**Q.** And the remaining at 0.25 h [12]?
**A.** 102%

**Q.** What about the remaining at 0.5 h [13] of the same compound?
**A.** 99.4%

**Q.** And the remaining at 1 h [14]?
**A.** 99.3%

**Q.** What about the remaining at 2 h [15] of the same compound?
**A.** 95.3%

**Q.** What about the remaining at 5 h [16] of the same compound?
**A.** 97.4%

**Q.** What about the half-life [17] of the same compound?
**A.** > 300 min

**Q.** What about the microsomal CLint [18] of the same compound?
**A.** 108 µL/min/mg

**Q.** Which results are given for CNC(c1ccnc(Nc2ccc(C#N)cc2)n1)c1ccc(-c2ccc(C#N)cc2)cc1C(F)(F)F (centres undefined)?
**A.** EC50 [1]: 39 nM; CC50 [2]: 15 µM; selectivity ratio [3]: 363; EC50 [4]: 2440 nM; EC50 [5]: 1340 nM; EC50 [6]: 1180 nM; EC50 [7]: 184 nM; IC50 [8]: 495 nM; Ratio IC50 [9]: 1.5; EC50 [10]: 7.51 µM

**Q.** For Cc1cc(C#N)cc(C)c1Oc1nc(Nc2ccc(C#N)cc2)nc(N)c1Br [ETRAVIRINE], which CC50 [2] is on record?
**A.** > 4.6 µM

**Q.** What about the remaining at 0 min [11] of the same compound?
**A.** 100%

**Q.** What about the remaining at 0.25 h [12] of the same compound?
**A.** 102%

**Q.** What about the remaining at 0.5 h [13] of the same compound?
**A.** 95.4%

**Q.** And the remaining at 1 h [14]?
**A.** 97%

**Q.** What about the remaining at 2 h [15] of the same compound?
**A.** 92.1%

**Q.** What about the remaining at 5 h [16] of the same compound?
**A.** 78.5%

**Q.** What about the half-life [17] of the same compound?
**A.** > 300 min

**Q.** And the half-life [19]?
**A.** 65.5 min

**Q.** And the microsomal CLint [18]?
**A.** 21.1 µL/min/mg

**Q.** And the EC50 [10]?
**A.** 0.02 µM
